Some results are limits rather than exact numbers.

For data set [1], the target named is T1, Epidermal growth factor receptor (Homo sapiens, UniProt P00533). Nature of the data set: Inhibition of human wild type GST-tagged EGFR kinase domain expressed in Sf9 cells by luminescence assay. Format: cell-based.
The target of data set [2] is Epidermal growth factor receptor (Homo sapiens, UniProt P00533, L858R). The data set can be described thus: Inhibition of human GST-tagged EGFR L834R mutant expressed in Sf9 cells by luminescence assay. Format: cell-based.
Data set [3] has as its system Epidermal growth factor receptor (Homo sapiens), P00533 [L834R]. The data set can be described thus: Inhibition of EGFR L834R mutant (unknown origin) at 1 uM relative to control. The class given is protein assay. The gist of the method: (§1)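 Single-concentration profiling at 1 μM across a 317-kinase panel that includes wild-type and mutant EGFR and HER2. Activity of each kinase is given as percent inhibition relative to control.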

In data set [4] the test system is Epidermal growth factor receptor (Homo sapiens), P00533 [L858R]. Nature of the data set: Ratio of gefitinib IC50 to compound IC50 for human GST-tagged EGFR L834R mutant.
In data set [5] the target is T1, Epidermal growth factor receptor. The data set can be described thus: Ratio of gefitinib IC50 to compound IC50 for human wild type GST-tagged EGFR kinase domain.
In data set [6] the target is Cyclin-dependent kinase 2 (Homo sapiens) (UniProt P24941). Nature of the data set: Inhibition of CDK2 (unknown origin) at 1 uM relative to control. In short, it runs like this: as §1
In data set [7] the test system is Epidermal growth factor receptor (Homo sapiens), P04626+P00533+Q15303+P21860 [UNDEFINED MUTATION]. The data set can be described thus: Inhibition of EGFR T766M mutant (unknown origin) at 1 uM relative to control. The class given is protein assay. In short, it runs like this:
as §1

Data set [8] shares this test system. The data set can be described thus: Inhibition of EGFR T766M/L834R mutant (unknown origin) at 1 uM relative to control. Format: protein assay. In short, it runs like this:
as §1

Data set [9] addresses Epidermal growth factor receptor (Homo sapiens) (UniProt P04626+P00533+Q15303+P21860). The data set can be described thus: Inhibition of EGFR L837Q mutant (unknown origin) at 1 uM relative to control. The class given is protein assay. In short, it runs like this: as §1
For data set [10], the target named is T1, Epidermal growth factor receptor. The data set can be described thus: Inhibition of wild type EGFR (unknown origin) at 1 uM relative to control. The gist of the method:
as §1

The species entered for data set [11] is Homo sapiens. Nature of the data set: Toxicity in human assessed as occurrence of diarrhea. The conditions noted are these: in vivo. Format: organism-based.
Data set [12] is filed under the species Homo sapiens. The data set can be described thus: Toxicity in human assessed as occurrence of rash. Format: organism-based. The conditions noted are these: in vivo.

As for `OC[C@@H](Nc1ncnc2oc(-c3ccccc3)c(-c3ccccc3)c12)c1ccccc1`, the IC50 (commonly the concentration at which inhibition is half-maximal) in data set [1] turned out to be 393 nM; in [2], 52 nM.

As for `CC(C)CCCC(=O)Nc1cccc(-c2c(-c3ccccc3)oc3ncnc(N[C@H](CO)c4ccccc4)c23)c1`, the IC50 in [1] and in [2] was greater than 25000 nM in each case.

On to `CC[C@@H](Nc1ncnc2oc(-c3ccccc3)c(-c3ccccc3)c12)c1ccccc1`, for which the IC50 in [1] and in data set [2] was greater than 10000 nM throughout.

On to `OC[C@@H](Nc1ncnc2oc(-c3ccccc3)c(-c3ccco3)c12)c1ccccc1`, for which the results for the IC50 in data set [1] and in data set [2] were 434 nM and 73 nM, respectively.

As to `CN(C)CCCCC(=O)Nc1cccc(-c2c(-c3ccccc3)oc3ncnc(N[C@H](CO)c4ccccc4)c23)c1`, the 50% inhibitory concentration (IC50) is 34 nM in data set [1] and 4 nM in data set [2].

In the case of `O=[N+]([O-])c1cccc(-c2c(-c3ccccc3)oc3ncnc(N[C@H](CO)c4ccccc4)c23)c1`, the IC50 was 820 nM in data set [1] and 49 nM in [2].

`CN(C)CCCCCC(=O)Nc1cccc(-c2c(-c3ccccc3)oc3ncnc(N[C@H](CO)c4ccccc4)c23)c1`: the IC50 in data set [1] came out at 4330 nM; in [2], 486 nM.

In the case of `CN(C)CCC(=O)Nc1cccc(-c2c(-c3ccccc3)oc3ncnc(N[C@H](CO)c4ccccc4)c23)c1`, the inhibition (usually the change of the read-out against control, counted positive when it falls) in [3] is 100%; in [6], -4%; in data set [7], 50%; in data set [8], 80%; in data set [9], 106%; in data set [10] it was 99%. In addition, the Ratio IC50 in data set [4] was found to be 7; in [5] it was 4. Besides, the IC50 in data set [1] was determined as 8 nM; in data set [2], 2 nM.

Regarding `CC(=O)Nc1ccc(-c2c(-c3ccccc3)oc3ncnc(N[C@H](CO)c4ccccc4)c23)cc1`, the figures for the IC50 in data set [1] and in data set [2] were 179 nM and 23 nM, respectively.

On to `CN(C)CCCC(=O)Nc1cccc(-c2c(-c3ccccc3)oc3ncnc(N[C@H](CO)c4ccccc4)c23)c1`, for which the IC50 was 29 nM in data set [1] and 34 nM in [2].

Regarding `COC(=O)[C@@H](Nc1ncnc2oc(-c3ccccc3)c(-c3ccccc3)c12)c1ccccc1`, the figures for the IC50 in [1] and in data set [2] were 7890 nM and 1450 nM, respectively.

As for `CC(=O)Nc1cccc(-c2c(-c3ccccc3)oc3ncnc(N[C@H](CO)c4ccccc4)c23)c1`, the IC50 in [1] turned out to be 218 nM; in data set [2] it was 29 nM.

For `OC[C@@H](Nc1ncnc2oc(-c3ccccc3)c(Cl)c12)c1ccccc1`, the concentration for half-maximal inhibition (IC50) turned out to be 589 nM in data set [1] and 168 nM in data set [2].

Turning to `Nc1cccc(-c2c(-c3ccccc3)oc3ncnc(N[C@H](CO)c4ccccc4)c23)c1`, the IC50 in [1] worked out at 203 nM; in data set [2], 22 nM.

Consider `OC[C@@H](Nc1ncnc2oc(-c3ccccc3)c(-c3ccoc3)c12)c1ccccc1`, for which the IC50 in data set [1] was found to be 352 nM; in data set [2], 44 nM.

On to `C[C@@H](Nc1ncnc2oc(-c3ccccc3)c(-c3ccccc3)c12)c1ccccc1`, for which the values for the IC50 in data set [1] and in [2] were 2990 nM and 339 nM, respectively.

On to `CN(C)C/C=C/C(=O)Nc1cc2c(Nc3ccc(F)c(Cl)c3)ncnc2cc1O[C@@H]1CCOC1`, for which the Activity stood at 95% in the data set listed under Homo sapiens [11] and 62% in the data set listed under Homo sapiens [12].

With `CN(C)CC(=O)Nc1cccc(-c2c(-c3ccccc3)oc3ncnc(N[C@H](CO)c4ccccc4)c23)c1`, the IC50 is 48 nM in data set [1] and 4 nM in data set [2].

The record behind these values is ChEMBL document CHEMBL2346524, “Protein kinase inhibitor design by targeting the Asp-Phe-Gly (DFG) motif: the role of the DFG motif in the design of epidermal growth factor receptor inhibitors” (J Med Chem, 2013).
